Laboratory results taken from ChEMBL document CHEMBL1147066, “Structural basis of action for a human ether-a-go-go-related gene 1 potassium channel activator” (Proc Natl Acad Sci U S A, 2007).

Tests used:
[1] = target: Voltage-gated inwardly rectifying potassium channel KCNH2 (Homo sapiens, UniProt Q12809, G628C/S631C); assay: Effect on human ERG1 G628C/S631C mutant expressed in Xenopus laevis oocytes at 3 uM by two electrode voltage clamp technique; type: cell-based; details: oocyte
[2] = target: T1, Voltage-gated inwardly rectifying potassium channel KCNH2 (Homo sapiens, UniProt Q12809); assay: Activation of human ERG1 isoform 1 expressed in Xenopus laevis oocytes assessed as slowing of tail current deactivation by two electrode voltage clamp technique; type: cell-based; details: oocyte
Procedure, shortened: (§1)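 hERG1 (WT or point mutant) cRNA injected into Xenopus oocytes; two-electrode voltage clamp 1-5 days later. Bath: 96 mM NaCl, 2 mM KCl, 1 mM CaCl2, 2 mM MgCl2, 5 mM Hepes, pH 7.6. Holding potential -90 mV. Protocols repeated 10-15 min after adding compound to the bath, diluted from a 10 mM DMSO stock; one concentration per oocyte.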

[3] = target: T2, Voltage-gated inwardly rectifying potassium channel KCNH2 (Homo sapiens, UniProt Q12809, N658A); assay: (§2) Activation of human ERG1 N658A mutant expressed in Xenopus laevis oocytes assessed as slowing of tail current deactivation at 3 uM by two electrode voltage clamp technique; type: cell-based; details: oocyte; procedure, shortened: as §1
[4] = target: Voltage-gated inwardly rectifying potassium channel KCNH2 (Homo sapiens, UniProt Q12809, Y652A); assay: Activation of human ERG1 Y652A mutant expressed in Xenopus laevis oocytes assessed as slowing of tail current deactivation at 3 uM by two electrode voltage clamp technique; type: cell-based; details: oocyte; procedure, shortened: as §1
[5] = target: T3, Voltage-gated inwardly rectifying potassium channel KCNH2 (Homo sapiens, UniProt Q12809, V659A); assay: (§3) Activation of human ERG1 V659A mutant expressed in Xenopus laevis oocytes assessed as slowing of tail current deactivation at 3 uM by two electrode voltage clamp technique; type: cell-based; details: oocyte; procedure, shortened: as §1
[6] = target: Voltage-gated inwardly rectifying potassium channel KCNH2 (Homo sapiens, UniProt Q12809, I662A); assay: Activation of human ERG1 I662A mutant expressed in Xenopus laevis oocytes assessed as shifting of voltage dependence of inactivation towards positive potentials at 3 uM by two electrode voltage clamp technique; type: cell-based; details: oocyte; procedure, shortened: as §1
[7] = target: T4, Voltage-gated inwardly rectifying potassium channel KCNH2 (Homo sapiens, UniProt Q12809, L666A); assay: Activation of human ERG1 L666A mutant expressed in Xenopus laevis oocytes assessed as shifting of voltage dependence of inactivation towards positive potentials at 3 uM by two electrode voltage clamp technique; type: cell-based; details: oocyte; procedure, shortened: as §1
[8] = target: Voltage-gated inwardly rectifying potassium channel KCNH2 (Homo sapiens, UniProt Q12809, Y667A); assay: Activation of human ERG1 Y667A mutant expressed in Xenopus laevis oocytes assessed as shifting of voltage dependence of inactivation towards positive potentials at 3 uM by two electrode voltage clamp technique; type: cell-based; details: oocyte; procedure, shortened: as §1
[9] = target: Voltage-gated inwardly rectifying potassium channel KCNH2 (Homo sapiens, UniProt Q12809, V549A); assay: Activation of human ERG1 V549A mutant expressed in Xenopus laevis oocytes assessed as shifting of voltage dependence of inactivation towards positive potentials at 3 uM by two electrode voltage clamp technique; type: cell-based; details: oocyte; procedure, shortened: as §1
[10] = target: Voltage-gated inwardly rectifying potassium channel KCNH2 (Homo sapiens, UniProt Q12809, L550A); assay: Activation of human ERG1 L550A mutant expressed in Xenopus laevis oocytes assessed as shifting of voltage dependence of inactivation towards positive potentials at 3 uM by two electrode voltage clamp technique; type: cell-based; details: oocyte; procedure, shortened: as §1
[11] = target: T5, Voltage-gated inwardly rectifying potassium channel KCNH2 (Homo sapiens, UniProt Q12809, F557L); assay: Activation of human ERG1 F557L mutant expressed in Xenopus laevis oocytes assessed as shifting of voltage dependence of inactivation towards positive potentials at 30 uM by two electrode voltage clamp technique; type: cell-based; details: oocyte; procedure, shortened: as §1
[12] = target: T4, Voltage-gated inwardly rectifying potassium channel KCNH2; assay: Activation of human ERG1 L666A mutant expressed in Xenopus laevis oocytes assessed as shifting of voltage dependence of inactivation towards positive potentials at 30 uM by two electrode voltage clamp technique; type: cell-based; details: oocyte; procedure, shortened: as §1
[13] = target: T4, Voltage-gated inwardly rectifying potassium channel KCNH2; assay: Inhibition of human ERG1 L666A mutant expressed in Xenopus laevis oocytes assessed as decrease in current amplitude by two electrode voltage clamp technique; type: cell-based; details: oocyte; procedure, shortened: as §1
[14] = target: T1, Voltage-gated inwardly rectifying potassium channel KCNH2; assay: Activation of human ERG1 isoform 1 expressed in Xenopus laevis oocytes assessed as enhancement of current magnitude by two electrode voltage clamp technique; type: cell-based; details: oocyte
[15] = target: T1, Voltage-gated inwardly rectifying potassium channel KCNH2; assay: Activation of human ERG1 expressed in CHO cells assessed as enhancement of current magnitude at 10 uM by two electrode voltage clamp technique; type: cell-based
[16] = target: T1, Voltage-gated inwardly rectifying potassium channel KCNH2; assay: Activation of human ERG1 isoform 1 expressed in Xenopus laevis oocytes assessed as shifting of voltage dependence of inactivation towards positive potentials at 1 uM by two electrode voltage clamp technique; type: cell-based; details: oocyte; procedure, shortened: as §1
[17] = target: T1, Voltage-gated inwardly rectifying potassium channel KCNH2; assay: Activation of human ERG1 isoform 1 expressed in Xenopus laevis oocytes assessed as shifting of voltage dependence of inactivation towards positive potentials at 3 uM by two electrode voltage clamp technique; type: cell-based; details: oocyte; procedure, shortened: as §1
[18] = target: T1, Voltage-gated inwardly rectifying potassium channel KCNH2; assay: Activation of human ERG1 isoform 1 expressed in Xenopus laevis oocytes assessed as shifting of voltage dependence of inactivation towards positive potentials at 10 uM by two electrode voltage clamp technique; type: cell-based; details: oocyte; procedure, shortened: as §1
[19] = target: T1, Voltage-gated inwardly rectifying potassium channel KCNH2; assay: Activation of human ERG1 isoform 1 expressed in Xenopus laevis oocytes assessed as shifting of voltage dependence of inactivation towards positive potentials at 30 uM by two electrode voltage clamp technique; type: cell-based; details: oocyte; procedure, shortened: as §1
[20] = target: T1, Voltage-gated inwardly rectifying potassium channel KCNH2; assay: Activation of human ERG1 isoform 1 expressed in Xenopus laevis oocytes assessed as shifting of voltage dependence of inactivation towards positive potentials by two electrode voltage clamp technique; type: cell-based, Oocyte; procedure, shortened: as §1
[21] = target: T1, Voltage-gated inwardly rectifying potassium channel KCNH2; assay: Activation of human ERG1 isoform 1 expressed in Xenopus laevis oocytes assessed as increase in peak tail current magnitude by two electrode voltage clamp technique; type: cell-based, Oocyte
[22] = target: T1, Voltage-gated inwardly rectifying potassium channel KCNH2; assay: Binding affinity to human ERG1 expressed in Xenopus laevis oocytes assessed as half-saturation concentration; type: cell-based, Oocyte; details: read-out: Activity
[23] = target: T6, Voltage-gated inwardly rectifying potassium channel KCNH2 (Homo sapiens, UniProt Q12809, L553A); assay: (§4) Activation of human ERG1 L553A mutant expressed in Xenopus laevis oocytes assessed as slowing of tail current deactivation at 3 uM by two electrode voltage clamp technique; type: cell-based; details: oocyte; procedure, shortened: as §1
[24] = target: T5, Voltage-gated inwardly rectifying potassium channel KCNH2; assay: (§5) Activation of human ERG1 F557L mutant expressed in Xenopus laevis oocytes assessed as slowing of tail current deactivation at 3 uM by two electrode voltage clamp technique; type: cell-based; details: oocyte; procedure, shortened: as §1
[25] = target: T2, Voltage-gated inwardly rectifying potassium channel KCNH2; assay: as §2; type: cell-based; details: oocyte; procedure, shortened: as §1; remark: listed apart in the source
[26] = target: T3, Voltage-gated inwardly rectifying potassium channel KCNH2; assay: as §3; type: cell-based; details: oocyte; procedure, shortened: as §1; remark: listed apart in the source
[27] = target: T6, Voltage-gated inwardly rectifying potassium channel KCNH2; assay: as §4; type: cell-based; details: oocyte; procedure, shortened: as §1; remark: listed apart in the source
[28] = target: T5, Voltage-gated inwardly rectifying potassium channel KCNH2; assay: as §5; type: cell-based; details: oocyte; procedure, shortened: as §1; remark: listed apart in the source

For COc1ccc2nccc(C(=O)CC[C@@H]3CCN(CC#Cc4cc(F)cc(F)c4F)C[C@@H]3C(=O)O)c2c1, the Activity [1] was “Not Active”, the Activity [2] was “Active” and the Activity [3] was “Not Active”. For the same molecule, the Activity [4] was “Active”, the Activity [5] was “Not Active” and the Activity [6] was “Active”. The Activity [7] was “Active”, the Activity [8] was “Active” and the Activity [9] was “Active”. The Activity [10] was “Active”, the Activity [11] was less than 10 mV and the Activity [12] was less than 10 mV. For the same molecule, the Activity [13] was “Active”, the Activity [14] was “Active” and the Activity [15] was 15%. For the same molecule, the Activity [16] was 10.2 mV, the Activity [17] was 17.2 mV and the Activity [18] was 28 mV. For the same molecule, the Activity [19] was 36.9 mV, the EC50 [20] was 8 µM and the EC50 [21] was 15 µM. The Kd [22] was 9.4 µM, the Activity [23] was “Not Active” and the Activity [24] was “Not Active”. The Activity [25] was “Not Active”, the Activity [26] was “Not Active” and the Activity [27] was “Not Active”. The Activity [28] was “Not Active”.
